# According to ChEMBL document CHEMBL4689842, “EUbOPEN Chemogenomics Library wave 1” (2021):
# Where “and” joins values, the source holds several entries; their conditions need not be identical. Equal values may be shown once.
# Test system: Fibroblast
# Assay: Multiplex assay against human fibroblast
# Format: toxicity, cell-based
# Summary of the method: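 Per cents of healthy-nucleus cells form the tubulin, mitochondrial-mass and membrane-permeability phenotype values. Live cells were stained at seeding with Hoechst33342, BioTracker Green Microtubule Cytoskeleton Dye, MitoTracker Red and Annexin V Alexa Fluor 680. After compound addition they were imaged on a CQ1 microscope at 37°C and 5% CO2, and CellPathfinder machine-learning gating split them into Hoechst high-intensity objects or normal cells, normal cells into healthy, pyknosed or fragmented nuclei, and pyknosed cells into mitotic or apoptotic.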
# [1] = 12 h, 1 µM, compound concentration 1 uM, replicate 1
# [2] = 12 h, 1 µM, compound concentration 1 uM, replicate 2
# [3] = 12 h, 10 µM, compound concentration 10 uM, replicate 1
# [4] = 12 h, 10 µM, compound concentration 10 uM, replicate 2
# [5] = 24 h, 1 µM, compound concentration 1 uM, replicate 1
# [6] = 24 h, 1 µM, compound concentration 1 uM, replicate 2
# [7] = 24 h, 10 µM, compound concentration 10 uM, replicate 1
# [8] = 24 h, 10 µM, compound concentration 10 uM, replicate 2
# [9] = 48 h, 1 µM, compound concentration 1 uM, replicate 1
# [10] = 48 h, 1 µM, compound concentration 1 uM, replicate 2
# [11] = 48 h, 10 µM, compound concentration 10 uM, replicate 1
# [12] = 48 h, 10 µM, compound concentration 10 uM, replicate 2
structure (smiles),measurement,setting,value
Cc1csc2c(N[C@@H](C)CN3CCN(S(=O)(=O)c4ccc(Cl)c(Cl)c4)CC3)ncnc12,Population Apoptotic (%),[1],56%
same,Population Fragmented Nuclei (%),[1],22%
same,Population Healthy Nuclei (%),[1],46%
same,Population Hoechst High Intensity Objects (%),[1],5%
same,Population Membrane Permeable-Phenotype (%),[1],33%
same,Population Mitochondria Different-Phenotype (%),[1],21%
same,Population Mitotic Cells (%),[1],43%
same,Population Normal (%),[1],94%
same,Population Pyknosed Nuclei (%),[1],31%
same,Population Tubulin-Different-Phenotype (%),[1],87%
same,Total Cell Count,[1],149
same,Population Apoptotic (%),[2],16%
same,Population Fragmented Nuclei (%),[2],5%
same,Population Healthy Nuclei (%),[2],84%
same,Population Membrane Permeable-Phenotype (%),[2],6%
same,Population Mitochondria Different-Phenotype (%),[2],33%
same,Population Mitotic Cells (%),[2],83%
same,Population Normal (%),[2],95%
same,Population Pyknosed Nuclei (%),[2],10%
same,Population Tubulin-Different-Phenotype (%),[2],47%
same,Total Cell Count,[2],48
same,Population Apoptotic (%),[3],52%
same,Population Fragmented Nuclei (%),[3],32%
same,Population Healthy Nuclei (%),[3],29%
same,Population Hoechst High Intensity Objects (%),[3],21%
same,Population Membrane Permeable-Phenotype (%),[3],23%
same,Population Mitochondria Different-Phenotype (%),[3],42%
same,Population Mitotic Cells (%),[3],47%
same,Population Normal (%),[3],78%
same,Population Pyknosed Nuclei (%),[3],38%
same,Population Tubulin-Different-Phenotype (%),[3],92%
same,Total Cell Count,[3],113
same,Population Apoptotic (%),[4],75%
same,Population Fragmented Nuclei (%),[4],12%
same,Population Healthy Nuclei (%),[4],67%
same,Population Hoechst High Intensity Objects (%),[4],4%
same,Population Membrane Permeable-Phenotype (%),[4],56%
same,Population Mitochondria Different-Phenotype (%),[4],98%
same,Population Mitotic Cells (%),[4],25%
same,Population Normal (%),[4],95%
same,Population Pyknosed Nuclei (%),[4],19%
same,Population Tubulin-Different-Phenotype (%),[4],98%
same,Total Cell Count,[4],60
same,Population Apoptotic (%),[5],59%
same,Population Fragmented Nuclei (%),[5],26%
same,Population Healthy Nuclei (%),[5],44%
same,Population Hoechst High Intensity Objects (%),[5],8%
same,Population Membrane Permeable-Phenotype (%),[5],19%
same,Population Mitochondria Different-Phenotype (%),[5],33%
same,Population Mitotic Cells (%),[5],40%
same,Population Normal (%),[5],91%
same,Population Pyknosed Nuclei (%),[5],29%
same,Population Tubulin-Different-Phenotype (%),[5],90%
same,Total Cell Count,[5],156
same,Population Apoptotic (%),[6],60%
same,Population Fragmented Nuclei (%),[6],11%
same,Population Healthy Nuclei (%),[6],73%
same,Population Hoechst High Intensity Objects (%),[6],4%
same,Population Membrane Permeable-Phenotype (%),[6],11%
same,Population Mitochondria Different-Phenotype (%),[6],25%
same,Population Normal (%),[6],95%
same,Population Pyknosed Nuclei (%),[6],14%
same,Population Tubulin-Different-Phenotype (%),[6],23%
same,Total Cell Count,[6],64
same,Population Apoptotic (%),[7],67%
same,Population Fragmented Nuclei (%),[7],36%
same,Population Healthy Nuclei (%),[7],24%
same,Population Hoechst High Intensity Objects (%),[7],23%
same,Population Membrane Permeable-Phenotype (%),[7],19%
same,Population Mitochondria Different-Phenotype (%),[7],71%
same,Population Mitotic Cells (%),[7],32%
same,Population Normal (%),[7],76%
same,Population Pyknosed Nuclei (%),[7],39%
same,Population Tubulin-Different-Phenotype (%),[7],80%
same,Total Cell Count,[7],113
same,Population Apoptotic (%),[8],80%
same,Population Fragmented Nuclei (%),[8],15%
same,Population Healthy Nuclei (%),[8],57%
same,Population Hoechst High Intensity Objects (%),[8],4%
same,Population Membrane Permeable-Phenotype (%),[8],80%
same,Population Mitochondria Different-Phenotype (%),[8],97%
same,Population Mitotic Cells (%),[8],19%
same,Population Normal (%),[8],95%
same,Population Pyknosed Nuclei (%),[8],26%
same,Population Tubulin-Different-Phenotype (%),[8],97%
same,Total Cell Count,[8],72
same,Population Apoptotic (%),[9],67%
same,Population Fragmented Nuclei (%),[9],22%
same,Population Healthy Nuclei (%),[9],53%
same,Population Hoechst High Intensity Objects (%),[9],9%
same,Population Membrane Permeable-Phenotype (%),[9],33%
same,Population Mitochondria Different-Phenotype (%),[9],17%
same,Population Mitotic Cells (%),[9],32%
same,Population Normal (%),[9],90%
same,Population Pyknosed Nuclei (%),[9],24%
same,Population Tubulin-Different-Phenotype (%),[9],96%
same,Total Cell Count,[9],155
same,Population Apoptotic (%),[10],100%
same,Population Fragmented Nuclei (%),[10],31%
same,Population Healthy Nuclei (%),[10],67%
same,Population Hoechst High Intensity Objects (%),[10],8%
same,Population Membrane Permeable-Phenotype (%),[10],9%
same,Population Mitochondria Different-Phenotype (%),[10],7%
same,Population Mitotic Cells (%),[10],0%
same,Population Normal (%),[10],91%
same,Population Pyknosed Nuclei (%),[10],0%
same,Population Tubulin-Different-Phenotype (%),[10],93%
same,Total Cell Count,[10],123
same,Population Apoptotic (%),[11],100%
same,Population Fragmented Nuclei (%),[11],33%
same,Population Healthy Nuclei (%),[11],37%
same,Population Hoechst High Intensity Objects (%),[11],40%
same,Population Membrane Permeable-Phenotype (%),[11],21%
same,Population Mitochondria Different-Phenotype (%),[11],56%
same,Population Mitotic Cells (%),[11],0%
same,Population Normal (%),[11],59%
same,Population Pyknosed Nuclei (%),[11],29%
same,Population Tubulin-Different-Phenotype (%),[11],82%
same,Total Cell Count,[11],104
same,Population Apoptotic (%),[12],57%
same,Population Fragmented Nuclei (%),[12],44%
same,Population Healthy Nuclei (%),[12],47%
same,Population Hoechst High Intensity Objects (%),[12],25%
same,Population Membrane Permeable-Phenotype (%),[12],2%
same,Population Mitochondria Different-Phenotype (%),[12],79%
same,Population Mitotic Cells (%),[12],42%
same,Population Normal (%),[12],75%
same,Population Pyknosed Nuclei (%),[12],7%
same,Population Tubulin-Different-Phenotype (%),[12],95%
same,Total Cell Count,[12],120
NC(=O)Nc1cc(-c2cccc(F)c2)sc1C(=O)N[C@H]1CCCNC1 [AZD-7762],Population Apoptotic (%),[1],69%
same,Population Fragmented Nuclei (%),[1],20%
same,Population Healthy Nuclei (%),[1],62%
same,Population Hoechst High Intensity Objects (%),[1],14%
same,Population Membrane Permeable-Phenotype (%),[1],8%
same,Population Mitochondria Different-Phenotype (%),[1],0%
same,Population Mitotic Cells (%),[1],30%
same,Population Normal (%),[1],85%
same,Population Pyknosed Nuclei (%),[1],17%
same,Population Tubulin-Different-Phenotype (%),[1],1%
same,Total Cell Count,[1],226
same,Population Apoptotic (%),[2],60%
same,Population Fragmented Nuclei (%),[2],42%
same,Population Healthy Nuclei (%),[2],49%
same,Population Hoechst High Intensity Objects (%),[2],29%
same,Population Membrane Permeable-Phenotype (%),[2],16%
same,Population Mitochondria Different-Phenotype (%),[2],3%
same,Population Mitotic Cells (%),[2],40%
same,Population Normal (%),[2],70%
same,Population Pyknosed Nuclei (%),[2],8%
same,Population Tubulin-Different-Phenotype (%),[2],13%
same,Total Cell Count,[2],87
same,Population Apoptotic (%),[3],73% and 68%
same,Population Fragmented Nuclei (%),[3],47% and 34%
same,Population Healthy Nuclei (%),[3],35% and 51%
same,Population Hoechst High Intensity Objects (%),[3],16% and 18%
same,Population Membrane Permeable-Phenotype (%),[3],6% and 7%
same,Population Mitochondria Different-Phenotype (%),[3],3%
same,Population Mitotic Cells (%),[3],26% and 31%
same,Population Normal (%),[3],83% and 81%
same,Population Pyknosed Nuclei (%),[3],17% and 14%
same,Total Cell Count,[3],106 and 295
same,Population Apoptotic (%),[4],46% and 44%
same,Population Fragmented Nuclei (%),[4],22% and 60%
same,Population Healthy Nuclei (%),[4],25% and 27%
same,Population Membrane Permeable-Phenotype (%),[4],21% and 20%
same,Population Mitotic Cells (%),[4],53% and 55%
same,Population Normal (%),[4],94% and 67%
same,Population Tubulin-Different-Phenotype (%),[4],21% and 35%
same,Total Cell Count,[4],79 and 110
same,Population Apoptotic (%),[5],61%
same,Population Fragmented Nuclei (%),[5],25%
same,Population Healthy Nuclei (%),[5],62%
same,Population Hoechst High Intensity Objects (%),[5],14%
same,Population Membrane Permeable-Phenotype (%),[5],11%
same,Population Mitochondria Different-Phenotype (%),[5],1%
same,Population Mitotic Cells (%),[5],38%
same,Population Normal (%),[5],85%
same,Population Pyknosed Nuclei (%),[5],12%
same,Population Tubulin-Different-Phenotype (%),[5],2%
same,Total Cell Count,[5],238
same,Population Apoptotic (%),[6],0%
same,Population Fragmented Nuclei (%),[6],40%
same,Population Healthy Nuclei (%),[6],60%
same,Population Hoechst High Intensity Objects (%),[6],26%
same,Population Membrane Permeable-Phenotype (%),[6],10%
same,Population Mitochondria Different-Phenotype (%),[6],0%
same,Population Mitotic Cells (%),[6],0%
same,Population Normal (%),[6],73%
same,Population Pyknosed Nuclei (%),[6],0%
same,Population Tubulin-Different-Phenotype (%),[6],10%
same,Total Cell Count,[6],68
same,Population Apoptotic (%),[7],37% and 82%
same,Population Fragmented Nuclei (%),[7],47% and 41%
same,Population Healthy Nuclei (%),[7],44% and 47%
same,Population Hoechst High Intensity Objects (%),[7],27% and 14%
same,Population Mitochondria Different-Phenotype (%),[7],4% and 0%
same,Population Normal (%),[7],72% and 85%
same,Population Pyknosed Nuclei (%),[7],8% and 10%
same,Total Cell Count,[7],129 and 316
same,Population Apoptotic (%),[8],57% and 92%
same,Population Healthy Nuclei (%),[8],32% and 16%
same,Population Hoechst High Intensity Objects (%),[8],29% and 20%
same,Population Membrane Permeable-Phenotype (%),[8],100%
same,Population Normal (%),[8],70% and 80%
same,Population Pyknosed Nuclei (%),[8],66%
same,Total Cell Count,[8],115 and 75
same,Population Apoptotic (%),[11],25%
same,Population Fragmented Nuclei (%),[11],59%
same,Population Healthy Nuclei (%),[11],36%
same,Population Hoechst High Intensity Objects (%),[11],31%
same,Population Membrane Permeable-Phenotype (%),[11],17%
same,Population Mitochondria Different-Phenotype (%),[11],4%
same,Population Mitotic Cells (%),[11],75%
same,Population Normal (%),[11],68%
same,Population Pyknosed Nuclei (%),[11],3%
same,Population Tubulin-Different-Phenotype (%),[11],24%
same,Total Cell Count,[11],162
same,Population Apoptotic (%),[12],100%
same,Population Healthy Nuclei (%),[12],37%
same,Population Hoechst High Intensity Objects (%),[12],13%
same,Population Mitochondria Different-Phenotype (%),[12],2%
same,Population Mitotic Cells (%),[12],0%
same,Population Normal (%),[12],86%
same,Population Pyknosed Nuclei (%),[12],2%
same,Population Tubulin-Different-Phenotype (%),[12],14%
same,Total Cell Count,[12],126
